Blank lines part the entries; values can stand above or below the compound they belong to. Activity calls are given as the source filed them. The rule behind the calls is not given here.
Tests used:
[1] = test system: K562; assay: Growth inhibition of human K562 cells after 24 hrs; type: functional; conditions: K562, 24 h
Method in brief: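 K562 leukaemia cells (ATCC, grown per ATCC protocol), asynchronous suspension cultures at 5 × 10^6 cells/5 ml in fresh medium, exposed to compound for 24 h. Growth followed by 3H-thymidine incorporation. GI50 taken from quadruplicate dose–response curves.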

[2] = test system: K562; assay: Inhibition of Rap1a protein modification in human K562 cells by Western blot relative to lovastatin; type: functional
Method in brief: (§1)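 K562 cells in suspension culture (5 × 10^6 cells/5 ml, fresh medium) exposed 24 h to 1, 2.5, 5, 10, 25 or 50 µM compound. Protein quantified by BCA, resolved on 12% SDS gel, transferred to PVDF, probed for Rap1a with primary then secondary antibody (45 min each), ECL detection.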

[3] = test system: K562; assay: Inhibition of Rap1a protein modification in human K562 cells at 50 uM by Western blot; type: functional, cell-based
Method in brief: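 K562 leukemia suspension cultures (5 × 10^6 cells/5 ml, fresh medium) incubated 24 h with compound, tested over 1, 2.5, 5, 10, 25 and 50 µM. Protein quantified by BCA; lysates run on 12% gel, transferred to PVDF, probed sequentially with primary and secondary antibodies (45 min each) for Rap1a, detected by ECL chemiluminescence.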

[4] = biological target: T1, Geranylgeranyl pyrophosphate synthase (Homo sapiens) (UniProt O95749); assay: Inhibition of human recombinant GGDPS expressed in BL21 gold bacteria at 10 uM relative to control; design: scale not given: the % may be the effect or the level left
T1 sequence (whole entry): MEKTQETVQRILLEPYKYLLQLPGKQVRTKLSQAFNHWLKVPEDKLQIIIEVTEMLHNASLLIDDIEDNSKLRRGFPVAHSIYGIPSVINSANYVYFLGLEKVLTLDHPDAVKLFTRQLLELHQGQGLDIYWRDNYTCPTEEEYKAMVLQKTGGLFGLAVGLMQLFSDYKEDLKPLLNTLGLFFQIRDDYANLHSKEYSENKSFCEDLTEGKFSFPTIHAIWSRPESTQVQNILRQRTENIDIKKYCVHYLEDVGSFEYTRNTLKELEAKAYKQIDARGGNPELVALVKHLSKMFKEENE
Method in brief: (§2)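 GST-tagged recombinant human GGDPS expressed in BL21 gold E. coli (IPTG induction), glutathione-affinity purified. Reaction: 20 µM FPP, 40 µM [14C]IPP in 50 mM imidazole pH 7.5, 0.5 mM MgCl2, 0.5 mM ZnCl2. 10-min inhibitor preincubation, substrates added together, 1 h at 37 °C. [14C]GGPP extracted into butanol and counted by scintillation; activity as % of control, n = 3.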

[5] = biological target: T1, Geranylgeranyl pyrophosphate synthase (Homo sapiens); assay: Inhibition of human recombinant GGDPS expressed in BL21 gold bacteria at 100 uM relative to control; design: scale not given: the % may be the effect or the level left; method in brief: as §2
[6] = biological target: T2, Farnesyl pyrophosphate synthase (Homo sapiens, UniProt P14324); assay: Inhibition of human recombinant FDPS expressed in BL21 gold bacteria
T2 sequence (P14324 whole entry): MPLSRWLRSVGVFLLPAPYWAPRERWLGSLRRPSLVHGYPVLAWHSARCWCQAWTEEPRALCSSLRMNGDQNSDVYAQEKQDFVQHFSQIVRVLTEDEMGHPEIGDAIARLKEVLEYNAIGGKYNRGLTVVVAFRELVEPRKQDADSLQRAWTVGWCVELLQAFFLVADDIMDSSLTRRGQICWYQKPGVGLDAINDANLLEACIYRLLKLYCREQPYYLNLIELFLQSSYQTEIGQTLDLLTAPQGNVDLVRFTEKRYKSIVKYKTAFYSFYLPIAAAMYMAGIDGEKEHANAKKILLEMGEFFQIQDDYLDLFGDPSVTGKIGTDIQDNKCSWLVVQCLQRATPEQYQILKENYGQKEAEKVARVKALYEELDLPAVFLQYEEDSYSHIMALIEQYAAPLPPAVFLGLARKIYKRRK
Method in brief: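 GST-tagged recombinant human enzyme expressed in BL21 gold bacteria (IPTG induction), purified by affinity chromatography or glutathione agarose. Reaction: 20 µM GPP, 40 µM 14C IPP in 50 mM Tris pH 7.7, 10 mM NaF, 2 mM MgCl2, 1 mg/mL BSA. 10-min preincubation with inhibitor, substrates then added; 1 h at 37 °C. Products extracted with saturated butanol; 14C incorporation by scintillation counting; n = 3.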

[7] = biological target: T3, Farnesyl pyrophosphate synthase (Homo sapiens) (UniProt P14324); assay: Inhibition of human recombinant FDPS expressed in BL21 gold bacteria at 100 uM relative to control; design: scale not given: the % may be the effect or the level left
T3 sequence (whole entry): T2 sequence (P14324 whole entry)
Method in brief: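 GST-tagged recombinant human FDPS expressed in BL21 gold E. coli (IPTG induction), glutathione-affinity purified. Reaction: 20 µM GPP, 40 µM [14C]IPP in 50 mM Tris pH 7.7, 10 mM NaF, 2 mM MgCl2, 1 mg/mL BSA. 10-min enzyme–inhibitor preincubation, substrates added, 1 h at 37 °C. Butanol-extracted product counted by scintillation; n = 3.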

[8] = test system: K562; assay: Inhibition of Rap1a protein geranylgernaylation modification in human K562 cells upto 10 uM by Western blot; type: functional, cell-based; method in brief: as §1

GI50 [1]: > 100 µM
SMILES: CC(C)=CCC/C(C)=C\CC(P(=O)(O)O)P(=O)(O)O
Activity [2]: >50 µM
Activity [3]: inactive

SMILES: CC(C)=CCC/C(C)=C\CC(C/C=C(/C)CCC=C(C)C)(P(=O)(OCOC(=O)C(C)(C)C)OCOC(=O)C(C)(C)C)P(=O)(OCOC(=O)C(C)(C)C)OCOC(=O)C(C)(C)C
GI50 [1]: > 100 µM
Activity [2]: 10 µM

SMILES: CC(C)=CCC/C(C)=C/CC(C/C=C(\C)CCC=C(C)C)(P(=O)(OCOC(=O)C(C)(C)C)OCOC(=O)C(C)(C)C)P(=O)(OCOC(=O)C(C)(C)C)OCOC(=O)C(C)(C)C
GI50 [1]: 58 µM
Activity [4]: 96%
Activity [2]: 10 µM

SMILES: CC(C)=CCC/C(C)=C/CC/C(C)=C/CC(P(=O)(O)O)P(=O)(O)O
GI50 [1]: 90 µM
Activity [4]: 42%
Activity [2]: 10 µM

SMILES: CC(C)=CCC/C(C)=C\CC(C/C=C(\C)CCC=C(C)C)(P(=O)(OCOC(=O)C(C)(C)C)OCOC(=O)C(C)(C)C)P(=O)(OCOC(=O)C(C)(C)C)OCOC(=O)C(C)(C)C
GI50 [1]: > 100 µM
Activity [2]: 25 µM

SMILES: CC(C)=CCC/C(C)=C/CC/C(C)=C\CC(P(=O)(OCOC(=O)C(C)(C)C)OCOC(=O)C(C)(C)C)P(=O)(OCOC(=O)C(C)(C)C)OCOC(=O)C(C)(C)C
GI50 [1]: 2 µM
Activity [2]: >50 µM

SMILES: CC(C)=CCC/C(C)=C/CC(P(=O)(O)O)P(=O)(O)O
Activity [5]: 51%
GI50 [1]: > 100 µM
Activity [2]: >50 µM
IC50 [6]: 20 µM
Activity [3]: inactive
Activity [7]: 11%

SMILES: CC(C)=CCC/C(C)=C/CC(CC=C(C)C)(P(=O)(O)O)P(=O)(O)O
GI50 [1]: > 100 µM
Activity [4]: 38%
Activity [2]: 25 µM

SMILES: CC(C)=CCC(CC=C(C)C)(P(=O)(OCOC(=O)C(C)(C)C)OCOC(=O)C(C)(C)C)P(=O)(OCOC(=O)C(C)(C)C)OCOC(=O)C(C)(C)C
Activity [8]: Active
GI50 [1]: 7.7 µM
Activity [2]: 5 µM

SMILES: CC(C)=CCC/C(C)=C\CC/C(C)=C/CC(P(=O)(O)O)P(=O)(O)O
Activity [2]: 50 µM

GI50 [1]: > 100 µM
SMILES: CC(C)=CCC(CC=C(C)C)(P(=O)(O)O)P(=O)(O)O
Activity [2]: >50 µM
Activity [3]: inactive

SMILES: CC(C)=CCC/C(C)=C/CC/C(C)=C\CC(P(=O)(O)O)P(=O)(O)O
Activity [2]: >50 µM

SMILES: CC(C)=CCC/C(C)=C/CC(P(=O)(OCOC(=O)C(C)(C)C)OCOC(=O)C(C)(C)C)P(=O)(OCOC(=O)C(C)(C)C)OCOC(=O)C(C)(C)C
Activity [5]: 100%
GI50 [1]: 8.1 µM
Activity [2]: 10 µM
Activity [3]: inactive
Activity [7]: 99%

SMILES: CC(C)=CCC/C(C)=C\CC/C(C)=C/CC(P(=O)(OCOC(=O)C(C)(C)C)OCOC(=O)C(C)(C)C)P(=O)(OCOC(=O)C(C)(C)C)OCOC(=O)C(C)(C)C
GI50 [1]: 2.7 µM
Activity [2]: 10 µM

GI50 [1]: > 100 µM
IC50 [6]: > 100 µM
SMILES: CC(C)=CCC/C(C)=C\CC(CC=C(C)C)(P(=O)(O)O)P(=O)(O)O
Activity [2]: 50 µM
Activity [3]: inactive

GI50 [1]: > 100 µM
SMILES: CC(C)=CCC/C(C)=C/CC(C/C=C(\C)CCC=C(C)C)(P(=O)(O)O)P(=O)(O)O [DIGERANYL BISPHOSPHONATE]
Activity [2]: 25 µM

SMILES: CC(C)=CCC/C(C)=C\CC(CC=C(C)C)(P(=O)(OCOC(=O)C(C)(C)C)OCOC(=O)C(C)(C)C)P(=O)(OCOC(=O)C(C)(C)C)OCOC(=O)C(C)(C)C
Activity [8]: Active
GI50 [1]: 21 µM
Activity [2]: 5 µM
Activity [3]: inactive

SMILES: CC(C)=CCC/C(C)=C\CC(P(=O)(OCOC(=O)C(C)(C)C)OCOC(=O)C(C)(C)C)P(=O)(OCOC(=O)C(C)(C)C)OCOC(=O)C(C)(C)C
GI50 [1]: 7 µM
Activity [2]: >50 µM
Activity [3]: inactive

SMILES: CC(C)=CCC/C(C)=C\CC/C(C)=C\CC(P(=O)(OCOC(=O)C(C)(C)C)OCOC(=O)C(C)(C)C)P(=O)(OCOC(=O)C(C)(C)C)OCOC(=O)C(C)(C)C
GI50 [1]: 2.9 µM
Activity [2]: >50 µM

GI50 [1]: > 100 µM
SMILES: CC(C)=CCC/C(C)=C\CC(C/C=C(\C)CCC=C(C)C)(P(=O)(O)O)P(=O)(O)O
Activity [2]: 25 µM

SMILES: CC(C)=CCC/C(C)=C/CC/C(C)=C/CC(P(=O)(OCOC(=O)C(C)(C)C)OCOC(=O)C(C)(C)C)P(=O)(OCOC(=O)C(C)(C)C)OCOC(=O)C(C)(C)C
GI50 [1]: 7.9 µM
Activity [4]: 96%
Activity [2]: 10 µM

SMILES: CC(C)=CCC/C(C)=C/CC(CC=C(C)C)(P(=O)(OCOC(=O)C(C)(C)C)OCOC(=O)C(C)(C)C)P(=O)(OCOC(=O)C(C)(C)C)OCOC(=O)C(C)(C)C
GI50 [1]: 5.2 µM
Activity [4]: 101%
Activity [2]: 1 µM
Activity [3]: inactive

SMILES: CC(C)=CCC/C(C)=C\CC/C(C)=C\CC(P(=O)(O)O)P(=O)(O)O
Activity [2]: >50 µM

GI50 [1]: > 100 µM
SMILES: CC(C)=CCC/C(C)=C\CC(C/C=C(/C)CCC=C(C)C)(P(=O)(O)O)P(=O)(O)O
Activity [2]: 25 µM

Source: ChEMBL document CHEMBL1142438, “Pivaloyloxymethyl-modified isoprenoid bisphosphonates display enhanced inhibition of cellular geranylgeranylation” (Bioorg Med Chem, 2008)
